Measured values reported in ChEMBL document CHEMBL1146216, “Synthesis and biological activity of a gemcitabine phosphoramidate prodrug” (J Med Chem, 2007).

How the values were obtained:
[1] = Growth inhibition of AG6000 cells by SRB assay in presence of dipyridamole; format: functional, cell-based; conditions: Homo sapiens
How it was run: (§1)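 SRB growth assay run with the nucleoside transport inhibitor dipyridamole at 1 µM final. Cells were seeded at 5000/well and exposed to a range of drug concentrations for 72 h at 37 °C, 5% CO2. Media: DMEM for A2780 and the dCK-deficient AG6000; RPMI for A549, H292 and H460; each with 10% FCS and 20 mM HEPES. Relative growth was calculated against ODzero and untreated controls.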

UO-31 = assay: Growth inhibition of UO31 cells; format: functional; conditions: Homo sapiens
HT-29 = assay: Growth inhibition in HT29 cells; format: functional; conditions: Homo sapiens
[2] = Growth inhibition of AG6000 cells by SRB assay; format: functional, cell-based; conditions: Homo sapiens
How it was run: (§2)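 Cells seeded at 5000/well and exposed to a range of drug concentrations for 72 h at 37 °C, 5% CO2, then read by SRB. A2780 and its dCK-deficient variant AG6000 were grown in DMEM; A549, H292 and H460 in RPMI; both media had 10% FCS and 20 mM HEPES. OD was read at 540 or 492 nm. Relative growth = (ODtreated − ODzero)/(ODcontrol − ODzero) × 100%, with ODzero taken at drug addition.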

BT-549 = assay: Growth inhibition in BT549 cells; format: functional; conditions: Homo sapiens
NCI-H460 [3] = assay: Growth inhibition of NCI-H460 cells; format: functional; conditions: Homo sapiens
DU-145 = assay: Growth inhibition in DU145 cells; format: functional; conditions: Homo sapiens
CCRF-CEM [4] = assay: Growth inhibition of CEM cells by MTT assay; conditions: Homo sapiens
SW1573 [5] = assay: Growth inhibition of SW1573 cells by SRB assay; format: functional, cell-based; conditions: Homo sapiens
How it was run: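 SW1573 NSCLC cells grown in DMEM with 10% FCS and 20 mM HEPES at 37 °C, 5% CO2. Seeded at 5000 cells/well and exposed to a range of drug concentrations for 72 h, then SRB assay. OD read at 540 or 492 nm. Relative growth = (ODtreated − ODzero)/(ODcontrol − ODzero) × 100%, with ODzero taken at drug addition.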

NCI-H460 [6] = assay: Growth inhibition of H460 cells by SRB assay in presence of dipyridamole; format: functional, cell-based; conditions: Homo sapiens; how it was run: as §1
A549 [7] = assay: Growth inhibition in A549 cells; format: functional; conditions: Homo sapiens
SN12C = assay: Growth inhibition of SN12C cells; format: functional; conditions: Homo sapiens
A498 = assay: Growth inhibition in A498 cells; format: functional; conditions: Homo sapiens
[8] = Growth inhibition of H292 cells by SRB assay; format: functional, cell-based; conditions: Homo sapiens, NCI-H292; how it was run: as §2
SK-OV-3 = assay: Growth inhibition of SKOV3 cells; format: functional; conditions: Homo sapiens
EKVX = assay: Growth inhibition in EKVX cells; format: functional; conditions: Homo sapiens
[9] = Ratio of growth inhibition of AG6000 cells by drug to 2'-2'-difluorodeoxycytidine; format: functional, Homo sapiens
HOP-92 = assay: Growth inhibition in HOP92 cells; format: functional; conditions: Homo sapiens
[10] = Growth inhibition in HS 578T cells; format: functional; conditions: Homo sapiens
CCRF-CEM [11] = assay: Growth inhibition of dCK deficient CEM cells by MTT assay; conditions: Homo sapiens
[12] = Growth inhibition of H292 cells by SRB assay in presence of dipyridamole; format: functional, cell-based; conditions: Homo sapiens, NCI-H292; how it was run: as §1
OVCAR-3 = assay: Growth inhibition of OVCAR-3 cells; format: functional; conditions: Homo sapiens
SW1573 [13] = assay: Ratio of growth inhibition of SW1573 cells by drug to 2'-2'-difluorodeoxycytidine; format: functional, Homo sapiens
CCRF-CEM [14] = assay: Growth inhibition of dCK deficient CEM cells by MTT assay in presence of dipyridamole; conditions: Homo sapiens
SF-295 = assay: Growth inhibition of SF295 cells; format: functional; conditions: Homo sapiens
MCF7 = assay: Growth inhibition of MCF7 cells; format: functional; conditions: Homo sapiens
UACC-62 = assay: Growth inhibition of UACC62 cells; format: functional; conditions: Homo sapiens
A549 [15] = assay: Ratio of growth inhibition of A549 cells by drug to 2'-2'-difluorodeoxycytidine; format: functional, Homo sapiens
TK-10 = assay: Growth inhibition of TK10 cells; format: functional; conditions: Homo sapiens
SF-268 = assay: Growth inhibition of SF268 cells; format: functional; conditions: Homo sapiens
HCT-15 = assay: Growth inhibition in HCT15 cells; format: functional; conditions: Homo sapiens
SK-MEL-28 = assay: Growth inhibition of SK-MEL-28 cells; format: functional; conditions: Homo sapiens
LOX IMVI = assay: Growth inhibition of LOX IMVI cells; format: functional; conditions: Homo sapiens
786-0 = assay: Growth inhibition in 786-0 cells; format: functional; conditions: Homo sapiens
[16] = Ratio of growth inhibition of H292 cells by drug to 2'-2'-difluorodeoxycytidine; format: functional, Homo sapiens
CAKI-1 = assay: Growth inhibition in CAKI1 cells; format: functional; conditions: Homo sapiens
HOP-62 = assay: Growth inhibition in HOP62 cells; format: functional; conditions: Homo sapiens

`CN(CCCCCl)P(=O)(OCc1ccc([N+](=O)[O-])o1)OC[C@H]1O[C@@H](n2ccc(N)nc2=O)C(F)(F)[C@@H]1O` (some centres not stated) showed an IC50 [1] of 6 µM, a GI50 (UO-31) of 0.4 µM and a GI50 (HT-29) of 30 µM. It also gave an IC50 [2] of 5 µM, a GI50 (BT-549) of 1.6 µM and a GI50 (NCI-H460 [3]) of 0.3 µM. The GI50 (DU-145) was 0.19 µM, the IC50 (CCRF-CEM [4]) was 2 µM and the IC50 (SW1573 [5]) was 0.092 µM. For the same molecule, the IC50 (NCI-H460 [6]) was over 0.5 µM, the GI50 (A549 [7]) was 0.73 µM and the GI50 (SN12C) was 0.49 µM. For the same molecule, the GI50 (A498) was 5.8 µM, the IC50 [8] was 0.037 µM and the GI50 (SK-OV-3) was 2.2 µM. The GI50 (EKVX) was 2.5 µM, the “Ratio IC50” value [9] was 0.25 and the GI50 (HOP-92) was 0.15 µM. It also gave a GI50 [10] of 46 µM, an IC50 (CCRF-CEM [11]) of 13 µM and an IC50 [12] of 0.33 µM. The GI50 (OVCAR-3) was 3.2 µM, the “Ratio IC50” value (SW1573 [13]) was 5.8 and the IC50 (CCRF-CEM [14]) was 17 µM. It also gave a GI50 (SF-295) of 0.88 µM, a GI50 (MCF7) of 0.45 µM and a GI50 (UACC-62) of 1.1 µM. For the same molecule, the “Ratio IC50” value (A549 [15]) was 5.6, the GI50 (TK-10) was 1.5 µM and the GI50 (SF-268) was 0.26 µM. The GI50 (HCT-15) was 54 µM, the GI50 (SK-MEL-28) was 20 µM and the GI50 (LOX IMVI) was 0.76 µM. The GI50 (786-0) was 0.062 µM, the “Ratio IC50” value [16] was 2.8 and the GI50 (CAKI-1) was 0.22 µM. The GI50 (HOP-62) was 0.5 µM.
